Shown are actives, neighbours in structure and some others; about 3.5% of the full set was active somewhere.
RGS4 pot = RGS4 potentiators or activators, primary screen, cell-based, HEK293 M3R inducible RGS4, calcium flux; carbachol calcium flux Fluo4; hits give low values; B-score at 10 µM; hit rate 0.92% among 310,000;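 active means B-score of the integrated calcium signal more than 4 SD below the library mean, with starting fluorescence not abnormally high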;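 further: negative B-score means reduced calcium response which marks RGS4 activation or potentiation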
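System: HEK293 FlpIn-TREx cells, stable M3R, doxycycline-inducible RGS4. Timing: overnight RGS4 induction, 30 min dye load 37 °C, 20 min compound RT. Also added: carbachol, ECmax concentration. Measured by: Fluo4 fluorescence kinetic imaging of calcium. Evaluation: integrated calcium ratio converted to B score.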
MrgX1 ag = agonists of human MrgX1 receptor, primary screen, HEK293 cells, Fluo-4 calcium flux; Fluo-4 calcium fluorescence, agonist mode; hits give high values; AID 588627, 2011; Mas-related G-protein coupled receptor member X1 (Homo sapiens), Q96LB2; hit rate 0.44% among 310,000; B-score at 10 µM;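 active means calcium response B-score plate-corrected fluorescence ratio at least 3 library SD, with starting fluorescence B-score inside 5 SD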
Target sequence (Q96LB2 whole entry, looked up): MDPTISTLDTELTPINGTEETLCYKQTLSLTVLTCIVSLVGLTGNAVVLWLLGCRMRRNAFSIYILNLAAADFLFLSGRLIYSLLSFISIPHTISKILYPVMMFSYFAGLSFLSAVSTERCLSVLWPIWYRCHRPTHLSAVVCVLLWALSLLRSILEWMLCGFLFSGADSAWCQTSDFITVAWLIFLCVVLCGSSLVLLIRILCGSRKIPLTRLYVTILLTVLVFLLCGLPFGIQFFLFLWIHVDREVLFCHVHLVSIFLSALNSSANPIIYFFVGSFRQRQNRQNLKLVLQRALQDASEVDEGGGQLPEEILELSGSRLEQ
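times = overnight plating, then 30 min 37 °C plus 30 min room-temperature dye loading | assay system = stable human MrgX1 HEK293 cell line | input = fifteen thousand cells per well | signal = kinetic calcium dye fluorescence, Fluo-4 NW | dosing = compound delivered in addition one of three | read-out = B-scored fluorescence response ratio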
MrgX1 antagonist = antagonists of human MrgX1 receptor, primary screen, HEK293 cells, Fluo-4 calcium flux. hit rate 1.3% among 310,000. AID 588676, 2011. B-score at 10 µM. Mas-related G-protein coupled receptor member X1 (Homo sapiens), Q96LB2. BAM8-22 antagonism; hits give low values;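 active means calcium-response B-score plate-corrected more than 3 library SD below zero, starting fluorescence within 5 deviations, no agonist response on first addition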;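 further: peak minus trough fluorescence over baseline after final BAM8-22 challenge near maximal dose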
RGS4 inh = RGS4 inhibitors, primary screen, cell-based, HEK293 M3R inducible RGS4, calcium flux; Regulator of G-protein signaling 4 (Homo sapiens), P49798; Fluo-4 calcium flux; hits give high values; triggered by carbachol at its EC20; B-score at 10 µM; AID 463165, 2010; hit rate 0.45% among 310,000;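 active means B-score, a plate-corrected calcium signal, over three deviations above library mean, with baseline fluorescence within five deviations of library mean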;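 further: RGS4 expression induced by doxycycline in cells with stable M3 receptor; B-score is computed from the integrated fluorescence ratio over baseline after carbachol; higher B-score means a larger calcium signal and so more RGS4 inhibition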
Target sequence (P49798 whole entry, looked up): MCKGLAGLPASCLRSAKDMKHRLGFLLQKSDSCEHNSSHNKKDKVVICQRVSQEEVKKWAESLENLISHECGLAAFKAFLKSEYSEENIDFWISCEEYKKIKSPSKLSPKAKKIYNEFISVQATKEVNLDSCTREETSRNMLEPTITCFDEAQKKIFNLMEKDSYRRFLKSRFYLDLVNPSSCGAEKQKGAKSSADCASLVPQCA
MrgX1 allo act = positive allosteric modulators of MrgX1, primary screen, HEK293 cells, Fluo-4 calcium flux. Mas-related G-protein coupled receptor member X1 (Homo sapiens), Q96LB2. FDSS; hits give high values. B-score at 10 µM. hit rate 0.63% among 310,000. AID 588675, 2011;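 active means plate-corrected calcium response at least 3 library SD above typical, normal starting fluorescence, not activating the receptor alone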;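 further: compound read alongside a low EC10 to EC30 dose of BAM8-22 agonist; peak minus trough fluorescence over baseline measured at the second addition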
RGS4 act valid = reduced carbachol calcium response, RGS4-induced M3R cells, confirmation, RGS4 activator project, cell-based, HEK293 M3R/RGS4 inducible, calcium flux, duplicate; hit rate 89% among 1,100; inhibition, % at 10 µM; carbachol calcium flux Fluo4; shares compounds with RGS4 pot;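 active means inhibition above 3 SD of the buffer control wells, cut at about 41% in these data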;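 further: signal is the integrated peak-minus-minimum Fluo4 fluorescence over baseline ratio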
RGS4 act ctr = counter-screen for RGS4 activators: effect in non-induced cells; shares compounds with RGS4 pot; HEK293 M3R non-induced RGS4, Fluo4 calcium flux; after carbachol challenge at its EC90; inhibition, % at 10 µM; hit rate 82% among 1,100; AID 602283;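 active means inhibition exceeding 3 SD of buffer-only control wells, cut at about 26% in these data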;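 further: percent drop in integrated peak-minus-baseline over baseline Fluo4 ratio after carbachol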
* = called active by the depositor; i = inactive; nt = no result given.

SMILES	RGS4 pot	MrgX1 ag	MrgX1 antagonist	RGS4 inh	MrgX1 allo act	RGS4 act valid	RGS4 act ctr
Cc1cc(C)c(C)c(S(=O)(=O)N(C)C2CCN(C)CC2)c1C	i	i	i	i	i	nt	nt
Cc1cc(/C=C(\C#N)c2nc3ccccc3[nH]2)c(C)n1C	i	i	i	i	i	nt	nt
Cc1ccc(OCC(=O)Nc2ccc(CN3CCCCC3)cc2)c(C)c1	-9.9*	i	i	i	i	66*	84*
CC(C)c1[nH]nc2c1C(c1cccnc1)C(C#N)=C(N)O2 (centres undefined)	i	i	i	i	i	nt	nt
CCOC(=O)c1c(NC(C)=O)sc2c(OC)c(Br)ccc12	i	i	i	i	i	nt	nt
CCn1c(/C=C/c2ccc(O)cc2)nc2ccccc2c1=O	i	i	i	i	i	nt	nt
COc1cccc(OCC(=O)Nc2c3c(nn2-c2ccccc2)CS(=O)(=O)C3)c1	i	i	i	i	i	nt	nt
CN(C(=O)c1ccncc1)c1ccccc1	i	i	i	i	i	nt	nt
Cc1cccc(NS(=O)(=O)c2ccc(C(=O)N3CCN(c4ccccc4O)CC3)cc2)c1C	-8.3*	i	i	i	i	85*	70*
Cc1ccc(N2C(=O)CC(Sc3ncn[nH]3)C2=O)cc1C (centres undefined)	i	i	i	i	i	nt	nt
COc1ccc(-c2[nH]ncc2-c2csc(C)n2)c(O)c1	i	i	i	i	i	nt	nt
COC(=O)C(O)(CC(=O)Nc1ccc(Cl)cc1Cl)C(F)(F)F (centres undefined)	-9.2*	i	i	i	i	0	0
Cc1cc(C(=O)OCc2nnc(-c3ccccc3)o2)c(C)n1-c1ccccc1	-8.9*	i	i	i	i	94*	85*
COc1cccc(N2CCN(C3CC(=O)N(c4ccc(F)c(Cl)c4)C3=O)CC2)c1 (centres undefined)	i	i	i	i	i	nt	nt
COc1ccc(-c2cc(C(=O)N3CCN(c4cccc(C)c4C)CC3)c3ccccc3n2)cc1OC	-8.5*	i	i	i	i	52*	0
O=C(Cc1cccs1)Nc1ccc(-c2nnc(-c3ccccc3)o2)cc1	i	i	i	i	i	nt	nt
CC(C)CCN1C(=O)c2cccc3c(N)ccc(c23)C1=O	-7.8*	i	i	i	i	99*	95*
CC(=O)Nc1ccc(OCCCNC(=O)c2c(-c3ccccc3)noc2C)cc1	-8.6*	i	i	i	i	0	0
COc1ccc(C(CNc2nc(-c3cccnc3)nc3ccccc23)N(C)C)cc1 (centres undefined)	-9.3*	i	i	i	i	60*	84*
S=C(NCCN(C1CCCCC1)C1CCCC1)Nc1cccc(Cl)c1	-7.9*	i	i	i	i	62*	84*
Cc1cc(/C=C2\SC(=S)NC2=O)c(C)n1-c1ccccc1	i	i	i	i	i	nt	nt
O=C(Nc1ccc(Oc2ccccc2)nc1)C1CCCCN1Cc1ccc(O)cc1 (centres undefined)	-8.2*	i	i	i	i	74*	28*
O=C1/C(=C/c2ccccc2O)SC(=S)N1Cc1cccnc1	i	i	i	i	i	nt	nt
CCCCc1nc2cc(C(=O)NCc3nccn3CC)ccc2o1	-9.1*	i	i	i	i	92*	78*
CC(=O)Nc1ccc(S(=O)(=O)NC(C)(C#N)C2CC2)cc1 (centres undefined)	i	i	i	i	i	nt	nt
SMILES	RGS4 pot	MrgX1 ag	MrgX1 antagonist	RGS4 inh	MrgX1 allo act	RGS4 act valid	RGS4 act ctr
CN1c2ccccc2Oc2nnc(Cl)cc21	i	i	i	i	i	nt	nt
COc1ccc(CCn2c(N)c(C(=O)NCc3ccco3)c3nc4ccccc4nc32)cc1	i	i	i	i	i	nt	nt
COc1ccc(N/C=C/c2nc(SC)nnc2C)cc1	i	i	i	i	i	nt	nt
O=C(Nc1ccc(S(=O)(=O)N2CCOCC2)cc1)c1cc(-c2cc(Cl)ccc2O)n[nH]1	-8.4*	i	i	i	i	93*	71*
COc1ccc(-c2cn[nH]c2-c2ccc(OCc3ccccc3)cc2O)cc1	-9.7*	i	i	i	i	0	0
CCN(CC)c1ccc(N=C2C(=O)Nc3ccccc32)cc1	-11*	i	i	i	i	84*	39*
O=C(c1ccc2nc(-c3ccco3)c(-c3ccco3)nc2c1)N1CCN(c2ccccc2)CC1	-13*	i	i	i	i	92*	46*
N#Cc1c(N2CCN(C(=O)c3ccco3)CC2)nc(-c2ccccc2)c2c1CCCC2	-8.2*	i	i	i	i	91*	48*
Cc1cccc(NC2=NC(=S)N(c3cccc(C(=O)O)c3)C23CCCCC3)c1	i	i	i	i	i	nt	nt
COc1c(C)cc(Br)cc1C(=O)Nc1cccc(-c2nc3ncccc3o2)c1	-8.3*	i	i	i	i	94*	74*
COc1cccc(CN(C)C(=O)c2cc(-c3ccc(OC)c(OC)c3)nc3ccccc23)c1	-9.8*	i	i	i	i	66*	28*
COc1ccc(CC(=O)Nc2nc(-c3ccc(F)c(F)c3)cs2)cc1	-10*	i	i	i	i	92*	96*
CCCOP(=O)(c1ccc(N(C)C)cc1)C(Nc1ccccc1)c1ccc(N(C)C)cc1 (centres undefined)	i	i	i	i	i	nt	nt
CC(C)Cn1c(-c2csc3c2CCCC3)n[nH]c1=S	-8*	i	i	i	i	94*	67*
CC(C)c1nc(N2CCN(C(=O)c3ccco3)CC2)c(C#N)c2c1COC(C)(C)C2	-11*	i	i	i	i	82*	42*
CCOC(=O)C1=C(C)N(c2ccc(C)cc2)C(=O)/C1=C\c1ccc(O)c(OC)c1	i	i	i	i	i	nt	nt
